Assay results taken from ChEMBL document CHEMBL1772934, “Applications of 2-arylhydrazononitriles in synthesis: preparation of new indole containing 1,2,3-triazole, pyrazole and pyrazolo[1,5-a]pyrimidine derivatives and evaluation of their antimicrobial activities” (2011).

How the values were obtained:
Format in all cases: functional
Settings in all cases: read-out: DIZ
[1] = test system: Bacillus subtilis; test: Antimicrobial activity against Bacillus subtilis at 1 mg/ml after 24 hrs by agar well diffusion method
In short: (§1)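 A 0.1 mL aliquot of each bacterial strain was spread on nutrient agar. 4 mm wells were cut with a sterile cork borer and filled with compound in DMSO at a final concentration of 1 mg mL-1. Plates were incubated at 37 °C for 24 h. The inhibition zone diameter around each well was measured and averaged over triplicate measurements.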

[2] = test system: Staphylococcus aureus; test: Antimicrobial activity against Staphylococcus aureus at 1 mg/ml after 24 hrs by agar well diffusion method; in short: as §1
[3] = test system: Escherichia coli; test: Antimicrobial activity against Escherichia coli at 1 mg/ml after 24 hrs by agar well diffusion method; in short: as §1
[4] = test system: Candida albicans; test: Antimicrobial activity against Candida albicans at 1 mg/ml after 48 hrs by agar well diffusion method
In short: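 A 0.1 mL aliquot of the yeast was spread on potato dextrose agar. 4 mm cork-borer wells received compound in DMSO at a final concentration of 1 mg mL-1. Plates were incubated at 25 °C for 48 h. The inhibition zone diameter was read and averaged over triplicate measurements.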

SMILES | zone of inhibition at 1000 µg/mL [1] | zone of inhibition at 1000 µg/mL [2] | zone of inhibition at 1000 µg/mL [3] | zone of inhibition at 1000 µg/mL [4]
Cc1[nH]c2ccccc2c1C(=O)c1nn(-c2ccccc2)nc1NC(=O)/C(C#N)=C/N(C)C | 2.5 mm | 0 mm | 0 mm | 0 mm
Cn1cc(C(=O)c2nn(-c3ccccc3)nc2N)c2ccccc21 | 6 mm | 12.2 mm | 6.7 mm | 10.7 mm
Cc1[nH]c2ccccc2c1C(=O)c1nn(-c2ccccc2)nc1N | 12 mm | 12 mm | 8.7 mm | 8.7 mm
Cc1[nH]c2ccccc2c1C(=O)c1nn(-c2ccccc2)nc1NC(=O)CC#N | 9.3 mm | 0 mm | 6.2 mm | 0 mm
Cc1[nH]c2ccccc2c1C(=O)c1nn(-c2ccccc2)nc1NC(=O)c1cn[nH]c1N | 11.3 mm | 0 mm | 0 mm | 0 mm
Cn1cc(C(=O)c2nn(-c3ccccc3)nc2NC(=O)CC#N)c2ccccc21 | 6 mm | 0 mm | 0 mm | 0 mm
Cc1[nH]c2ccccc2c1-c1c(C#N)c(=O)[nH]c2nn(-c3ccccc3)nc12 | 6 mm | 0 mm | 4 mm | 0 mm
Cc1[nH]c2ccccc2c1C(=O)c1nn(-c2ccccc2)nc1NC(=O)c1cnn2c(-c3ccccc3)ccnc12 | 8 mm | 0 mm | 5 mm | 0 mm
Cn1cc(C(=O)c2nn(-c3ccccc3)nc2NC(=O)c2cnn3c(-c4cccs4)ccnc23)c2ccccc21 | 4 mm | 0 mm | 0 mm | 5.7 mm
Cn1cc(C(=O)CC#N)c2ccccc21 | 2 mm | 0 mm | 0 mm | 0 mm
Cc1[nH]c2ccccc2c1C(=O)CC#N | 3.3 mm | 0 mm | 0 mm | 0 mm
Cn1cc(C(=O)/C(C#N)=N/Nc2ccccc2)c2ccccc21 | 2.7 mm | 0 mm | 0 mm | 0 mm
Cc1[nH]c2ccccc2c1C(=O)/C(C#N)=N/Nc1ccccc1 | 1.3 mm | 0 mm | 0 mm | 0 mm
CN(C)/C=C(\C#N)C(=O)Nc1nn(-c2ccccc2)nc1C(=O)c1cn(C)c2ccccc12 | 3.3 mm | 0 mm | 0 mm | 0 mm
Cn1cc(C(=O)c2nn(-c3ccccc3)nc2NC(=O)c2cn[nH]c2N)c2ccccc21 | 2.7 mm | 0 mm | 0 mm | 0 mm
Cn1cc(-c2c(C#N)c(=O)[nH]c3nn(-c4ccccc4)nc23)c2ccccc21 | 2 mm | 0 mm | 0 mm | 0 mm
Cn1cc(C(=O)c2nn(-c3ccccc3)nc2NC(=O)c2cnn3c(-c4ccccc4)ccnc23)c2ccccc21 | 3.3 mm | 0 mm | 0 mm | 0 mm
Cc1cccc(-c2ccnc3c(C(=O)Nc4nn(-c5ccccc5)nc4C(=O)c4cn(C)c5ccccc45)cnn23)n1 | 2.7 mm | 0 mm | 0 mm | 0 mm
Cn1cc(C(=O)c2nn(-c3ccccc3)nc2NC(=O)/C(C#N)=C/C=C/c2ccccc2)c2ccccc21 | 2.7 mm | 0 mm | 0 mm | 0 mm
Cc1[nH]c2ccccc2c1C(=O)c1nn(-c2ccccc2)nc1NC(=O)/C(C#N)=C/C=C/c1ccccc1 | 3 mm |  | 0 mm | 0 mm
CC1(C)S[C@@H]2[C@H](NC(=O)[C@H](N)c3ccccc3)C(=O)N2[C@H]1C(=O)O [AMPICILLIN] | 1 mm | 5 mm | 22 mm | 
